Source: ChEMBL document CHEMBL4130566, “χ-Space Screening of Dermorphin-Based Tetrapeptides through Use of Constrained Arylazepinone and Quinolinone Scaffolds” (ACS Med Chem Lett, 2017)
Square brackets hold non-standard residues; d marks the D form. Peptide text beside a SMILES is read from it.

Legend:
Mu-type opioid receptor [1] = target: T1, Mu-type opioid receptor (Cavia porcellus, UniProt P97266); experiment: (§1) Agonist activity at mu-opioid receptor in guinea pig ileum assessed as inhibition of electrically induced contractions; format: functional
How it was run: (§2)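 Guinea pig ileum (GPI) serves as the MOP-representative tissue and mouse vas deferens (MVD) as the DOP-representative tissue. Values are reported as IC50.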

[2] = target: Mu-type opioid receptor (Cavia porcellus) (UniProt P97266); experiment: as §1; format: functional; how it was run: as §2
Mus musculus = organism: Mus musculus; experiment: Selectivity ratio of IC50 for mouse FLAG-tagged delta-type opioid receptor expressed in HEK293 cell membranes to IC50 for mouse FLAG-tagged Mu-type opioid receptor expressed in HEK293 cell membranes; format: cell-based
Mu-type opioid receptor [3] = target: Mu-type opioid receptor (Mus musculus, UniProt P42866); experiment: Displacement of [125I]-DAMGO from mouse FLAG-tagged Mu-type opioid receptor expressed in HEK293 cell membranes after 60 mins by gamma counting analysis
How it was run: (§3)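 Competitive radioligand displacement binding in HEK293 cells expressing MOP or DOP. The MOP-selective tracer is [125I]-DAMGO and the DOP-selective tracer is [125I]-Deltorphin II. Values are reported as IC50.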

[4] = target: T2, Delta-type opioid receptor (Mus musculus, UniProt P32300); experiment: Agonist activity at delta-type opioid receptor in mouse vas deferens assessed as inhibition of electrically stimulated contractions; format: functional; how it was run: as §2
[5] = target: T2, Delta-type opioid receptor; experiment: Displacement of [125I]-Deltorphin II from mouse FLAG-tagged delta-type opioid receptor expressed in HEK293 cell membranes after 60 mins by gamma counting analysis; how it was run: as §3
[6] = target: Mu-type opioid receptor (Cavia porcellus) (UniProt P97266); experiment: Antagonist activity at mu-opioid receptor in guinea pig ileum assessed as inhibition of TAPP-induced reduction in electrically stimulated contractions; format: functional
[7] = target: Delta-type opioid receptor (Mus musculus) (UniProt P32300); experiment: Antagonist activity at delta-type opioid receptor in mouse vas deferens assessed as inhibition of DPDPE-induced electrically stimulated contractions; format: functional
Mu-type opioid receptor [8] = target: T3, Mu-type opioid receptor (Rattus norvegicus, UniProt P33535); experiment: Displacement of [3H]naloxone from Mu-type opioid receptor in Sprague-Dawley rat brain membranes; format: cell membranes, Membrane
[9] = target: T4, Delta-type opioid receptor (Rattus norvegicus, UniProt P33533); experiment: Displacement of [3H][Ile5,6]-deltorphin II from delta-type opioid receptor in Sprague-Dawley rat brain membranes; format: cell membranes, Membrane
[10] = target: T4, Delta-type opioid receptor; experiment: Displacement of [H][p-ClPhe4]-DPDPE from delta-type opioid receptor in Sprague-Dawley rat brain homogenates after 180 mins by scintillation counting
Mu-type opioid receptor [11] = target: T3, Mu-type opioid receptor; experiment: Displacement of [3H]-CTOP from Mu-type opioid receptor in Sprague-Dawley rat brain homogenate after 180 mins by scintillation counting
[12] = target: T2, Delta-type opioid receptor; experiment: Agonist activity at delta-type opioid receptor in ICR mouse vas deferens assessed as […] of electrically stimulated contractions after 3 mins post dose; format: functional
Mu-type opioid receptor [13] = target: T1, Mu-type opioid receptor; experiment: Agonist activity at mu-opioid receptor in Hartley guinea pig ileum assessed as inhibition of electrically induced contractions after 3 mins post dose; format: functional; how it was run: as §2
Mu-type opioid receptor [14] = target: Mu-type opioid receptor (Homo sapiens, UniProt P35372); experiment: Binding affinity to Mu-type opioid receptor (unknown origin)
[15] = target: Delta-type opioid receptor (Homo sapiens, UniProt P41143); experiment: Binding affinity to delta-type opioid receptor (unknown origin)
Chain of Delta-type opioid receptor (Homo sapiens, UniProt P41143) (P41143 whole entry): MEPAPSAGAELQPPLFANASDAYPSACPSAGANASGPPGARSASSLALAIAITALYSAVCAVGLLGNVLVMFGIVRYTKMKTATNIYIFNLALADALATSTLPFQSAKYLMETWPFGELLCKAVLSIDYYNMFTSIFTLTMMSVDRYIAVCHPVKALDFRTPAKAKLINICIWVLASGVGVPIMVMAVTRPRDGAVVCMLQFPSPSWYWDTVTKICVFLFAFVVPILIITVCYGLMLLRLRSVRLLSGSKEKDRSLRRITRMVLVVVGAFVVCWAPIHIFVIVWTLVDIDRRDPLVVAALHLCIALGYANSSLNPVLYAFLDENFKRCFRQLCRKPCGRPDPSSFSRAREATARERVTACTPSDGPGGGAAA

T2 sequence (P32300 whole entry): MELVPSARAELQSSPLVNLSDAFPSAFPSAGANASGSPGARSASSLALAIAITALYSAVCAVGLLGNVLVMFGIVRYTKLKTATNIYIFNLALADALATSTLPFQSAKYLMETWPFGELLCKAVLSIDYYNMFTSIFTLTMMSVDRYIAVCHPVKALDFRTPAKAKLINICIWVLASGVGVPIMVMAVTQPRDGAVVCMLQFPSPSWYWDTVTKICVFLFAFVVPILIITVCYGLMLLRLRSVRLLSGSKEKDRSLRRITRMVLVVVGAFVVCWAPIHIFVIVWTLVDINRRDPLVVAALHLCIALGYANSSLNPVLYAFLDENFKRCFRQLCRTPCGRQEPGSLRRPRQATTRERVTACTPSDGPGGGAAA
T1 sequence (P97266 whole entry): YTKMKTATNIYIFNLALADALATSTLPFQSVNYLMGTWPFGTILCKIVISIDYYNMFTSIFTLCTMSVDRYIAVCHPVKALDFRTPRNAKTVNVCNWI
Chain of Mu-type opioid receptor (Cavia porcellus) (P97266 whole entry): as above
Chain of Mu-type opioid receptor (Mus musculus, UniProt P42866) (P42866 whole entry): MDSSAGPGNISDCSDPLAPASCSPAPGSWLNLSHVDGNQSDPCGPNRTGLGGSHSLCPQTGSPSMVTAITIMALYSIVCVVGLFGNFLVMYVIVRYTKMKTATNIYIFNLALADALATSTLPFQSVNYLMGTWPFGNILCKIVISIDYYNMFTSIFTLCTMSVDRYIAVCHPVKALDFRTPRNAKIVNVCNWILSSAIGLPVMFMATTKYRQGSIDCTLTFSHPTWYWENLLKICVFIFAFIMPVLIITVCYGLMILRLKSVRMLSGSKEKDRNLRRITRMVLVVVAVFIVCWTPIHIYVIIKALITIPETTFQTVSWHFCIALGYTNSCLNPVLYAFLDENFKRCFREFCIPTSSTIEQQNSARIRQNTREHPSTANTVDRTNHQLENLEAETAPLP
T3 sequence (P33535 whole entry): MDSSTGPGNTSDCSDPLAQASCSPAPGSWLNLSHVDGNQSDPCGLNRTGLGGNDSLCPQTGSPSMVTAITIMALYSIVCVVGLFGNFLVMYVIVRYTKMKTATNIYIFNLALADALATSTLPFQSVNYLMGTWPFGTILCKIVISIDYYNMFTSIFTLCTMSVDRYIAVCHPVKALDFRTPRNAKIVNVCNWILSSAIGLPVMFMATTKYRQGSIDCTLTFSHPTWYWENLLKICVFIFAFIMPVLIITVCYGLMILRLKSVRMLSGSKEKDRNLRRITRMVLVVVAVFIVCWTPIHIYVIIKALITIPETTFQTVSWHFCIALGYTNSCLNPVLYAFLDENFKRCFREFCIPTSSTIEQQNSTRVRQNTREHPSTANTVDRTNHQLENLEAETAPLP
Chain of Delta-type opioid receptor (Mus musculus) (P32300 whole entry): as the sequence (P32300 whole entry) above
T4 sequence (P33533 whole entry): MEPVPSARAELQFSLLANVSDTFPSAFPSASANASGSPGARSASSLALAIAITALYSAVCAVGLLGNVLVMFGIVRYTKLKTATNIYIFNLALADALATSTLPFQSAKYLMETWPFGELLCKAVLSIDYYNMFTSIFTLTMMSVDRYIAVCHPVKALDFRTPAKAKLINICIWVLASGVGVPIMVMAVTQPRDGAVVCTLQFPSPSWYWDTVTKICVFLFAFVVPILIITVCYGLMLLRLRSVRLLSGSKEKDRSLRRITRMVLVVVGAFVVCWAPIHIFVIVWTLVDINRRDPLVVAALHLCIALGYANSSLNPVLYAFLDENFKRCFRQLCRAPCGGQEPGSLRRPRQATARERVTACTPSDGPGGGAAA
Chain of Mu-type opioid receptor (Homo sapiens, UniProt P35372) (P35372 whole entry): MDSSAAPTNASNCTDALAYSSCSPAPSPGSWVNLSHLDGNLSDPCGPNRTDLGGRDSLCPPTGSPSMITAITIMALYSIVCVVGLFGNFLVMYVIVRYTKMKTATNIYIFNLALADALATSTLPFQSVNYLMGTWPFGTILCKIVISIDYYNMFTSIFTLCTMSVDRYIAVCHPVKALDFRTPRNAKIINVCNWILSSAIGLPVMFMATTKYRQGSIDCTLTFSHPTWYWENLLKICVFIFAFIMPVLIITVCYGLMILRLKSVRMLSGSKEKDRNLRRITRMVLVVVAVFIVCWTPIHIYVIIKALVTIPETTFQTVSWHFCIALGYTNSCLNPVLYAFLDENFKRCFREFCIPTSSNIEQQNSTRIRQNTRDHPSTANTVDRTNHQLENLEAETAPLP

C[C@@H](NC(=O)[C@@H](N)Cc1ccc(O)cc1)C(=O)N[C@@H](Cc1ccccc1)C(=O)NCC(=O)N[C@@H](Cc1ccc(O)cc1)C(=O)N1CCC[C@H]1C(=O)N[C@@H](CO)C(N)=O [DERMORPHIN]
IC50 (Mu-type opioid receptor [1]): 1.06 nM

Cc1cc(O)cc(C)c1C[C@H](N)C(=O)N[C@H](CCCNC(=N)N)C(=O)N[C@H]1Cc2ccccc2N(CC(N)=O)C1=O
IC35 [2]: 33.7 nM
Ratio IC50 (Mus musculus): 389
IC50 (Mu-type opioid receptor [3]): 1.62 nM
IC50 [4]: 90.5 nM
IC50 [5]: 630 nM

Cc1cc(O)cc(C)c1C[C@H](N)C(=O)N[C@H](CCCNC(=N)N)C(=O)N[C@H]1Cc2ccc3ccccc3c2CN(CC(N)=O)C1=O
IC50 (Mu-type opioid receptor [1]): 21.4 nM
Ratio IC50 (Mus musculus): 70
IC50 (Mu-type opioid receptor [3]): 2.19 nM
IC50 [4]: 114 nM
IC50 [5]: 153 nM

Cc1cc(O)cc(C)c1C[C@H](N)C(=O)N[C@H](CCCNC(=N)N)C(=O)N[C@H]1Cc2c(ccc3ccccc23)CN(CC(N)=O)C1=O
IC50 (Mu-type opioid receptor [1]): 0.252 nM
Ratio IC50 (Mus musculus): 3
IC50 (Mu-type opioid receptor [3]): 0.33 nM
IC50 [4]: 1.42 nM
IC50 [5]: 1 nM

Cc1cc(O)cc(C)c1C[C@H](N)C(=O)N[C@H](C)C(=O)N[C@H]1Cc2ccc3ccccc3c2CN(CC(N)=O)C1=O
Ke [6]: 2.88 nM
Ratio IC50 (Mus musculus): 94
IC50 (Mu-type opioid receptor [3]): 1.78 nM
IC50 [5]: 167 nM
Ke [7]: 306 nM

Cc1cc(O)cc(C)c1C[C@H](N)C(=O)N(C)[C@H](C)C(=O)N[C@H]1Cc2c(ccc3ccccc23)CN(CC(N)=O)C1=O
IC50 (Mu-type opioid receptor [1]): 0.43 nM
Ratio IC50 (Mus musculus): 4
IC50 (Mu-type opioid receptor [3]): 0.35 nM
IC50 [4]: 1.09 nM
IC50 [5]: 1.47 nM

C[C@@H](NC(=O)[C@@H](N)Cc1ccc(O)cc1)C(=O)N[C@H]1Cc2ccccc2CN(CC(N)=O)C1=O
IC50 (Mu-type opioid receptor [1]): 50.4 nM
IC50 (Mu-type opioid receptor [8]): 34.4 nM
IC50 [9]: 15.8 nM
IC50 [4]: 47.1 nM

C[C@@H](NC(=O)[C@@H](N)Cc1ccc(O)cc1)C(=O)N[C@@H](Cc1ccccc1)C(=O)NCC(N)=O (H-Y[dA]FG-NH2)
IC50 [10]: 1250 nM
IC50 (Mu-type opioid receptor [11]): 36.7 nM
IC50 [12]: 263 nM
IC50 (Mu-type opioid receptor [13]): 35 nM

Cc1cc(O)cc(C)c1C[C@H](N)C(=O)N[C@H](C)C(=O)N[C@H]1Cc2cc3ccccc3cc2CN(CC(N)=O)C1=O
Ke [6]: 5.53 nM
Ke [7]: 360 nM

Cc1cc(O)cc(C)c1C[C@H](N)C(=O)N[C@H](CCCN=C(N)N)C(=O)N[C@H]1Cc2ccccc2CN(CC(N)=O)C1=O
Ki (Mu-type opioid receptor [14]): 0.15 nM
Ki [15]: 0.6 nM

Cc1cc(O)cc(C)c1C[C@H](N)C(=O)N[C@H](C)C(=O)N[C@H]1Cc2c(ccc3ccccc23)CN(CC(N)=O)C1=O
IC50 (Mu-type opioid receptor [1]): 1.13 nM
Ratio IC50 (Mus musculus): 5
IC50 (Mu-type opioid receptor [3]): 0.39 nM
IC50 [4]: 0.86 nM
IC50 [5]: 2.07 nM

Cc1cc(O)cc(C)c1C[C@H](N)C(=O)N[C@H](CCCNC(=N)N)C(=O)N[C@H]1Cc2ccc(Br)cc2CN(CC(N)=O)C1=O
IC25 [2]: 22 nM
Ratio IC50 (Mus musculus): 80
IC50 (Mu-type opioid receptor [3]): 0.76 nM
IC50 [4]: 8.51 nM
IC50 [5]: 60.7 nM
